# Assay results taken from the RNAGym collection of RNA variant scans (doi:10.1038/s41586-018-0170-7).
# B1: tRNA (parent)
# chain: GUUCCGUUGGCGUAAUGGUAACGCGUCUCCCUCCUAAGGAGAAGACUGCGGGUUCGAGUCCCGUACGGAACG
# Variants of: B1
# Assay: yeast fitness, log relative to wild type (ln ratio); higher = fitter; tRNA-Arg(CCU), competitive growth, 37 C, 1 M NaCl
# Procedure, shortened: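 In BY4742 missing the chromosomal gene, a combinatorial tRNA-Arg(CCU) variant library was maintained on a HIS3 centromeric plasmid. Selection ran ~6.5 generations (~26.5 h) in SC-HIS 1M NaCl at 37 °C, following 4 generations in SC-HIS at 30 °C, with three outputs per input and variant counts by 125 bp paired-end Illumina sequencing. Fitness is the natural log of a genotype's generations relative to the wild type's, with generations taken as inverse-variance-weighted, OD-scaled log2 output/input frequency.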
row,Variant,yeast fitness (ln)
1,GCUCCUUUGGCGUAAUGGUAACGCGUUUCCCUCCUAAGGAGACGAUUGCGGGUUCGAGUCCCGUAAGGGUUG [U2C G6U C27U A43C C46U C66A A69G A70U C71U],-0.26
2,AUUCCUUUGGCGUAAUGGUAACGCGUCUCCCUCCUAAGGAGACGACUGCGGGUUCGAGUCCCGUACGGAGCG [G1A G6U A43C A70G],-0.21
3,GUUCCGUUGGCGUAAUGGUAACGCGUCUCCCUCCUAAGGAGAAGACUGCGGGUUCGAGUCCCGUACGGGUCG [A69G A70U],-0.0431
4,AUUCCUUUGGCGUAAUGGUAACGCGUUUCCCUCCUAAGGAGAAGAUUGCGGGUUCGAGUCCCGUAUGGAUCG [G1A G6U C27U C46U C66U A70U],-0.29
5,ACUCCGUUGGCGUAAUGGUAACGCGUUUCCCUCCUAAGGAGACGAUUGCGGGUUCGAGUCCCGUACGGAGCG [G1A U2C C27U A43C C46U A70G],-0.0342
6,GUUCCAUUGGCGUAAUGGUAACGCGUCUCCCUCCUAAGGAGACGACUGCGGGUUCGAGUCCCGUAUGGAUCG [G6A A43C C66U A70U],-0.204
7,AGUCCGUUGGCGUAAUGGUAACGCGUUUCCCUCCUAAGGAGACGACUGCGGGUUCGAGUCCCGUACGGGGUG [G1A U2G C27U A43C A69G A70G C71U],-0.262
8,GUUCCAUUGGCGUAAUGGUAACGCGUUUCCCUCCUAAGGAGACGAUUGCGGGUUCGAGUCCCGUAAGGAGCG [G6A C27U A43C C46U C66A A70G],-0.191
9,GGUCCGUUGGCGUAAUGGUAACGCGUUUCCCUCCUAAGGAGAAGAUUGCGGGUUCGAGUCCCGUACGGGUCG [U2G C27U C46U A69G A70U],-0.0139
10,GCUCCAUUGGCGUAAUGGUAACGCGUUUCCCUCCUAAGGAGAAGAUUGCGGGUUCGAGUCCCGUACGGAGUG [U2C G6A C27U C46U A70G C71U],-0.239
11,GCUCCGUUGGCGUAAUGGUAACGCGUUUCCCUCCUAAGGAGACGACUGCGGGUUCGAGUCCCGUAAGGGGUG [U2C C27U A43C C66A A69G A70G C71U],-0.328
12,AUUCCUUUGGCGUAAUGGUAACGCGUUUCCCUCCUAAGGAGACGACUGCGGGUUCGAGUCCCGUACGGGAUG [G1A G6U C27U A43C A69G C71U],-0.557
13,GUUCCUUUGGCGUAAUGGUAACGCGUUUCCCUCCUAAGGAGACGAUUGCGGGUUCGAGUCCCGUACGGGGUG [G6U C27U A43C C46U A69G A70G C71U],-0.356
14,GUUCCAUUGGCGUAAUGGUAACGCGUUUCCCUCCUAAGGAGACGAUUGCGGGUUCGAGUCCCGUAUGGGGUG [G6A C27U A43C C46U C66U A69G A70G C71U],-0.28
15,ACUCCGUUGGCGUAAUGGUAACGCGUCUCCCUCCUAAGGAGACGAUUGCGGGUUCGAGUCCCGUACGGAACG [G1A U2C A43C C46U],-0.00932
16,ACUCCAUUGGCGUAAUGGUAACGCGUCUCCCUCCUAAGGAGAAGAUUGCGGGUUCGAGUCCCGUAUGGGUCG [G1A U2C G6A C46U C66U A69G A70U],-0.0207
17,AUUCCUUUGGCGUAAUGGUAACGCGUCUCCCUCCUAAGGAGACGACUGCGGGUUCGAGUCCCGUAUGGGUCG [G1A G6U A43C C66U A69G A70U],-0.452
18,ACUCCUUUGGCGUAAUGGUAACGCGUCUCCCUCCUAAGGAGAAGACUGCGGGUUCGAGUCCCGUACGGAUCG [G1A U2C G6U A70U],-0.00843
19,AUUCCAUUGGCGUAAUGGUAACGCGUCUCCCUCCUAAGGAGAAGACUGCGGGUUCGAGUCCCGUAAGGAAUG [G1A G6A C66A C71U],-0.0846

row,Variant,yeast fitness (ln)
1,AUUCCAUUGGCGUAAUGGUAACGCGUUUCCCUCCUAAGGAGACGAUUGCGGGUUCGAGUCCCGUACGGGAUG [G1A G6A C27U A43C C46U A69G C71U],-0.268
2,AUUCCUUUGGCGUAAUGGUAACGCGUUUCCCUCCUAAGGAGACGAUUGCGGGUUCGAGUCCCGUAAGGAACG [G1A G6U C27U A43C C46U C66A],-0.168
3,GUUCCGUUGGCGUAAUGGUAACGCGUUUCCCUCCUAAGGAGAAGACUGCGGGUUCGAGUCCCGUAUGGAGCG [C27U C66U A70G],-0.116
4,GUUCCUUUGGCGUAAUGGUAACGCGUUUCCCUCCUAAGGAGACGACUGCGGGUUCGAGUCCCGUAAGGGACG [G6U C27U A43C C66A A69G],-0.264
5,AGUCCGUUGGCGUAAUGGUAACGCGUUUCCCUCCUAAGGAGAAGACUGCGGGUUCGAGUCCCGUACGGGAUG [G1A U2G C27U A69G C71U],-0.251
6,GCUCCAUUGGCGUAAUGGUAACGCGUUUCCCUCCUAAGGAGACGACUGCGGGUUCGAGUCCCGUAUGGAAUG [U2C G6A C27U A43C C66U C71U],-0.148
7,GCUCCGUUGGCGUAAUGGUAACGCGUUUCCCUCCUAAGGAGACGACUGCGGGUUCGAGUCCCGUAUGGAGUG [U2C C27U A43C C66U A70G C71U],-0.207
8,GUUCCAUUGGCGUAAUGGUAACGCGUUUCCCUCCUAAGGAGACGAUUGCGGGUUCGAGUCCCGUACGGAGCG [G6A C27U A43C C46U A70G],-0.128
9,GUUCCGUUGGCGUAAUGGUAACGCGUCUCCCUCCUAAGGAGAAGACUGCGGGUUCGAGUCCCGUAAGGGGUG [C66A A69G A70G C71U],-0.0757
10,GGUCCUUUGGCGUAAUGGUAACGCGUCUCCCUCCUAAGGAGACGACUGCGGGUUCGAGUCCCGUAAGGAUCG [U2G G6U A43C C66A A70U],-0.0132
11,GUUCCGUUGGCGUAAUGGUAACGCGUUUCCCUCCUAAGGAGACGACUGCGGGUUCGAGUCCCGUAUGGGUCG [C27U A43C C66U A69G A70U],-0.361
12,AGUCCUUUGGCGUAAUGGUAACGCGUCUCCCUCCUAAGGAGACGACUGCGGGUUCGAGUCCCGUACGGAUUG [G1A U2G G6U A43C A70U C71U],-0.41
13,AUUCCUUUGGCGUAAUGGUAACGCGUUUCCCUCCUAAGGAGAAGACUGCGGGUUCGAGUCCCGUACGGGAUG [G1A G6U C27U A69G C71U],-0.371
14,GCUCCAUUGGCGUAAUGGUAACGCGUCUCCCUCCUAAGGAGACGACUGCGGGUUCGAGUCCCGUAAGGAUUG [U2C G6A A43C C66A A70U C71U],-0.261
15,AUUCCGUUGGCGUAAUGGUAACGCGUCUCCCUCCUAAGGAGACGAUUGCGGGUUCGAGUCCCGUAAGGGAUG [G1A A43C C46U C66A A69G C71U],-0.216
16,AUUCCUUUGGCGUAAUGGUAACGCGUCUCCCUCCUAAGGAGAAGACUGCGGGUUCGAGUCCCGUAUGGAUCG [G1A G6U C66U A70U],-0.154
17,GGUCCGUUGGCGUAAUGGUAACGCGUUUCCCUCCUAAGGAGAAGAUUGCGGGUUCGAGUCCCGUAUGGAUUG [U2G C27U C46U C66U A70U C71U],-0.308
18,GUUCCUUUGGCGUAAUGGUAACGCGUCUCCCUCCUAAGGAGACGACUGCGGGUUCGAGUCCCGUAUGGGUCG [G6U A43C C66U A69G A70U],-0.356
19,AGUCCGUUGGCGUAAUGGUAACGCGUUUCCCUCCUAAGGAGAAGACUGCGGGUUCGAGUCCCGUAAGGAGUG [G1A U2G C27U C66A A70G C71U],-0.306
